In ChEMBL document CHEMBL1141553, “Synthesis and pharmacological activity of chalcones derived from 2,4,6-trimethoxyacetophenone in RAW 264.7 cells stimulated by LPS: quantitative structure-activity relationships” (Bioorg Med Chem, 2008):
pIC50: −log10 of the molar value.

Columns and labels:
RAW264.7 = test: Inhibition of LPS-induced nitric oxide production in mouse RAW264.7 cells; type: functional, cell-based
Procedure, shortened: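 Compounds were pre-added 30 min before LPS stimulation for 24 h. Supernatant was mixed 1:1 with Griess reagent (1% sulfanilamide, 0.1% naphthylethylenediamine dihydrochloride, 2% phosphoric acid) for 5 min at room temperature. Nitrite was read at OD 550 nm against a NaNO₂ standard curve. IC50 came from dose–inhibition curves, mean of four independent experiments.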

[1] = Cytotoxicity against mouse RAW264.7 cells assessed as cell viability at 13.10 uM by MTT assay; type: cell-based; conditions: read-out: Activity
[2] = Cytotoxicity against mouse RAW264.7 cells assessed as cell viability at 3.78 uM by MTT assay; type: cell-based; conditions: read-out: Activity
[3] = Selectivity for iNOS to nNOS
[4] = Selectivity for iNOS to eNOS

pIC50 (RAW264.7)	Selectivity ratio [3]	Selectivity ratio [4]	Compound	viability at 13.1 µM [1] [%]	viability at 3.78 µM [2] [%]
4.88			COc1cc(OC)c(C(=O)/C=C/c2ccc3c(c2)OCO3)c(OC)c1	100	
5.42	200	5000	CC(=N)NCc1cccc(CN)c1 [1400W]		82
